This is an account of results in ChEMBL document CHEMBL4680062, “Structure-property studies of an imidazoquinoline chemotype with antitrypanosomal activity” (RSC Med Chem, 2020).

Data set [1] can be described thus: Intrinsic clearance in Han Wistar rat hepatocytes assessed per million cells at 1 uM by LC/MS/MS analysis. To be noted: read-out: CLH. The format is ADME, cell-based, Hepatocyte.
A short description of data set [2]: Intrinsic clearance in human liver microsomes by LC/MS/MS analysis. The format is ADME, Microsome. The settings on record: read-out: CLH.
Data set [3] is described as follows: 1-Octanol-aquoues buffer distribution coefficient, log D of compound at pH 7.4 by UPLC-MS based shake flask method. The format is physicochemical. The settings on record: 1-octanol/aqueous buffer.
Data set [4] can be described thus: AUC in NMRI mouse at 10 mg/kg, ip measured up to 24 hrs by LC/MS/MS analysis. The format is ADME, organism-based. Details: route intraperitoneal, dose 10 mg/kg, time <=24; call rule not given here. To be noted: in vivo. In outline:
(§1)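 Female NMRI mice (n=3) dosed IP at a target of 10 mg/kg. Vehicle: 1% DMSO and 99% of a 20% Captisol solution in water. Drug levels measured in peripheral blood.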

Data set [5] is described as follows: Ratio of drug level in brain to plasma in NMRI mouse at 10 mg/kg, ip measured up to 24 hrs by LC/MS/MS analysis. The settings on record: brain and plasma, read-out: BPR. The format is ADME, organism-based.
Data set [6] is described as follows: Cmax in NMRI mouse at 10 mg/kg, ip measured up to 24 hrs by LC/MS/MS analysis. The class given is ADME, organism-based. Also noted: route intraperitoneal, dose 10 mg/kg, time <=24. To be noted: in vivo. In outline: as §1
Data set [7] in a line: Half life in NMRI mouse at 10 mg/kg, ip measured up to 24 hrs by LC/MS/MS analysis. The format is ADME, organism-based. The settings on record: in vivo. In short, it runs like this: as §1
A short description of data set [8]: Drug exposure in NMRI mouse blood at 10 mg/kg, ip measured after 4 hrs by LC/MS/MS analysis. The format is ADME, organism-based. To be noted: in vivo. In short, it runs like this:
as §1

Data set [9] is described as follows: Drug exposure in NMRI mouse brain at 10 mg/kg, ip measured after 4 hrs by LC/MS/MS analysis. The class given is ADME, organism-based. To be noted: in vivo.
Data set [10] can be described thus: Tmax in NMRI mouse at 10 mg/kg, ip measured up to 24 hrs by LC/MS/MS analysis. The format is ADME, organism-based. To be noted: in vivo. In outline: as §1

Usually logD stands for the decadic logarithm of the distribution of all forms, ionised or not, between an organic phase and buffer at a given pH. Read a low logD as lower lipophilicity. What is called AUC is the area under the concentration-time curve, a measure of exposure. A lower AUC goes with less exposure. Usually Cmax stands for the peak of the concentration-time curve. The half-life is how long it takes for the measured level to halve. Low values mean fast loss, high ones slow loss. In general, Tmax refers to the time from dosing to the highest level.

For `Cn1c(=O)n(C2CCNCC2)c2c3cc(-c4cn[nH]c4)ccc3ncc21`, the hepatocyte CLint at 1 µM in data set [1] amounted to 1 µL/min/1e6 cells. In addition, the microsomal CLint in [2] was found to be 3 µL/min/mg. This compound also returned a logD in data set [3] of 0.1.

With `Cn1c(=O)n(-c2ccc(C(C)(C)C#N)cc2)c2c3cc(-c4cn[nH]c4)ccc3ncc21`, the AUC at 24 h in data set [4] is 920 ng·h/mL. In addition, the hepatocyte CLint at 1 µM in data set [1] worked out at 7.9 µL/min/1e6 cells. Besides, the Kp at 24 h in [5] is 0.026. In [2], the microsomal CLint is 38 µL/min/mg. In addition, in [6], the peak level (Cmax) was 570 ng/mL. This compound gave a half-life in data set [7] of 78 min. In addition, the Drug uptake result in data set [8] and in data set [9] was “Not Active” throughout. In [3], this compound came in with a logD of 3. Also, the time of peak concentration (Tmax) in [10] stood at 30 min.
